Reference: ChEMBL document CHEMBL2331324, “Synthesis and biological evaluation of guanidino analogues of roscovitine” (Eur J Med Chem, 2013)

Legend:
[1] = target: Mitogen-activated protein kinase 11 (Homo sapiens) (UniProt Q15759); test: Inhibition of recombinant p38 MAPKbeta (unknown origin) assessed as residual activity using [gamma-33P]ATP as substrate at 1 uM
In short: (§1)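 Kinase panel screen with each compound at 1 µM, in duplicate. Reactions were started with [γ-33P]ATP (800 cpm/pmol) at 5, 20 or 50 µM, chosen per enzyme to be at or below its ATP Km. Reactions were stopped with phosphoric acid and spotted onto P81 filters. Results are given as residual kinase activity.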

[2] = target: Mitogen-activated protein kinase 14 (Homo sapiens) (UniProt Q16539); test: Inhibition of recombinant p38 MAPKalpha (unknown origin) assessed as residual activity using [gamma-33P]ATP as substrate at 1 uM; in short: as §1
Chain of Mitogen-activated protein kinase 14 (Homo sapiens) (Q16539 whole entry): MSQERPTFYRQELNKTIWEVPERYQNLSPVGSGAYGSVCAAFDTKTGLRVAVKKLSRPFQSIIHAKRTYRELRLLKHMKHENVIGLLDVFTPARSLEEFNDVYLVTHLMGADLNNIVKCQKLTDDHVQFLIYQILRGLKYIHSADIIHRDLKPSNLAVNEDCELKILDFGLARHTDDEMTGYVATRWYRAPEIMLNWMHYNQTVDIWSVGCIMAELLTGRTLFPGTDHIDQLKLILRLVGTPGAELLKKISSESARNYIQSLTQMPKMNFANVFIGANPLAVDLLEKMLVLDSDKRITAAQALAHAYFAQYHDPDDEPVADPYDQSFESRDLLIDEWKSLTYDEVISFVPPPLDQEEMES

[3] = target: Serine/threonine-protein kinase OSR1 (Homo sapiens) (UniProt O95747); test: Inhibition of recombinant OSR1 (unknown origin) assessed as residual activity using [gamma-33P]ATP as substrate at 1 uM
In short: (§2)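 Selectivity panel run under previously published conditions. Screened at 1 μM in duplicate. Reactions started with [γ-33P]ATP (800 cpm/pmol) at 5, 20 or 50 μM, chosen to be at or below each enzyme's ATP Km. Stopped with phosphoric acid, spotted onto P81 filters. Result expressed as residual kinase activity.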

[4] = target: Mitogen-activated protein kinase kinase kinase 9 (Homo sapiens) (UniProt P80192); test: Inhibition of recombinant MLK1 (unknown origin) assessed as residual activity using [gamma-33P]ATP as substrate at 1 uM; in short: as §2
[5] = target: Dual specificity mitogen-activated protein kinase kinase 2 (Homo sapiens) (UniProt P36507); test: Inhibition of recombinant MKK2 (unknown origin) assessed as residual activity using [gamma-33P]ATP as substrate at 1 uM; in short: as §2
Chain of Dual specificity mitogen-activated protein kinase kinase 2 (Homo sapiens) (P36507 whole entry): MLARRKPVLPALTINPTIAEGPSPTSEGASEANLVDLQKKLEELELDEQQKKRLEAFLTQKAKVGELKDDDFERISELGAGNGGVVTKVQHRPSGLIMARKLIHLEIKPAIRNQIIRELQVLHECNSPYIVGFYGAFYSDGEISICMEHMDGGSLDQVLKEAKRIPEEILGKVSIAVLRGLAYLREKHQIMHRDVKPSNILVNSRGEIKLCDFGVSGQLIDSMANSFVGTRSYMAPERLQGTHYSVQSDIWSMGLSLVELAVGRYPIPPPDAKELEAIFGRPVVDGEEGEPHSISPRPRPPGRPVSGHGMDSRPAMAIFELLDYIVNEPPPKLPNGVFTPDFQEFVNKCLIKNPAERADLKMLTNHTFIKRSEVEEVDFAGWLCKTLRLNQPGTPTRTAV

[6] = target: MAP/microtubule affinity-regulating kinase 3 (Homo sapiens) (UniProt P27448); test: Inhibition of recombinant MARK3 (unknown origin) assessed as residual activity using [gamma-33P]ATP as substrate at 1 uM; in short: as §2
[7] = target: Serine/threonine-protein kinase MARK1 (Homo sapiens) (UniProt Q9P0L2); test: Inhibition of recombinant MARK1 (unknown origin) assessed as residual activity using [gamma-33P]ATP as substrate at 1 uM; in short: as §2
[8] = target: MAP kinase-activated protein kinase 2 (Homo sapiens) (UniProt P49137); test: Inhibition of recombinant MAPKAPK2 (unknown origin) assessed as residual activity using [gamma-33P]ATP as substrate at 1 uM; in short: as §2
Chain of MAP kinase-activated protein kinase 2 (Homo sapiens) (P49137 whole entry, looked up): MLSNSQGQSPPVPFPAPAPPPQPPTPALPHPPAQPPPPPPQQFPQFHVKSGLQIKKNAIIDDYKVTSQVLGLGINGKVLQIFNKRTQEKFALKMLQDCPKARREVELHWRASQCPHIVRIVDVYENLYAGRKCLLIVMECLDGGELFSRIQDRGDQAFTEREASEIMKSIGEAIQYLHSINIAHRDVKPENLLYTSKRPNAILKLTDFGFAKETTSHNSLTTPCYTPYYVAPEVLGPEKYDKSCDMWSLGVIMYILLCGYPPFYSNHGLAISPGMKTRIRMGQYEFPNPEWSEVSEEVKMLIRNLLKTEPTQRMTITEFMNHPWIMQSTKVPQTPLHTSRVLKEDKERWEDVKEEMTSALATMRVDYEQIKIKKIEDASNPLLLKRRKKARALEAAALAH

[9] = target: Tyrosine-protein kinase Lck (Homo sapiens) (UniProt P06239); test: Inhibition of recombinant LCK (unknown origin) assessed as residual activity using [gamma-33P]ATP as substrate at 1 uM; in short: as §2
Chain of Tyrosine-protein kinase Lck (Homo sapiens) (P06239 2-509 limits assumed): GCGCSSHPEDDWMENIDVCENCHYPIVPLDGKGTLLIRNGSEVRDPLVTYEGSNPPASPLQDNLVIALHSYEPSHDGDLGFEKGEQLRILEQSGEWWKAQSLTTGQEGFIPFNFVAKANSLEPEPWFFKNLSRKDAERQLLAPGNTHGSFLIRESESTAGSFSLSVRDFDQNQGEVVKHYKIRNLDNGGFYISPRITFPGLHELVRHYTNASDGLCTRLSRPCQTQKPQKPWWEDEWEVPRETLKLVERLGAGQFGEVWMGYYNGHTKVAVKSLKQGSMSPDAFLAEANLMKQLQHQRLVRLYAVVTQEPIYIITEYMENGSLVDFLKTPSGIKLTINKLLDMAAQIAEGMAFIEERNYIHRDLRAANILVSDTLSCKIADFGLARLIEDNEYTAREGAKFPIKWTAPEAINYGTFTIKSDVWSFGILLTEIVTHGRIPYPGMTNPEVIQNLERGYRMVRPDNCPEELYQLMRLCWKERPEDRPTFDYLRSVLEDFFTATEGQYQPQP

[10] = target: Mitogen-activated protein kinase 9 (Homo sapiens) (UniProt P45984); test: Inhibition of recombinant JNK2 (unknown origin) assessed as residual activity using [gamma-33P]ATP as substrate at 1 uM; in short: as §2
[11] = target: Homeodomain-interacting protein kinase 2 (Homo sapiens) (UniProt Q9H2X6); test: Inhibition of recombinant HIPK2 (unknown origin) assessed as residual activity using [gamma-33P]ATP as substrate at 1 uM
Chain of Homeodomain-interacting protein kinase 2 (Homo sapiens) (Q9H2X6 whole entry, looked up): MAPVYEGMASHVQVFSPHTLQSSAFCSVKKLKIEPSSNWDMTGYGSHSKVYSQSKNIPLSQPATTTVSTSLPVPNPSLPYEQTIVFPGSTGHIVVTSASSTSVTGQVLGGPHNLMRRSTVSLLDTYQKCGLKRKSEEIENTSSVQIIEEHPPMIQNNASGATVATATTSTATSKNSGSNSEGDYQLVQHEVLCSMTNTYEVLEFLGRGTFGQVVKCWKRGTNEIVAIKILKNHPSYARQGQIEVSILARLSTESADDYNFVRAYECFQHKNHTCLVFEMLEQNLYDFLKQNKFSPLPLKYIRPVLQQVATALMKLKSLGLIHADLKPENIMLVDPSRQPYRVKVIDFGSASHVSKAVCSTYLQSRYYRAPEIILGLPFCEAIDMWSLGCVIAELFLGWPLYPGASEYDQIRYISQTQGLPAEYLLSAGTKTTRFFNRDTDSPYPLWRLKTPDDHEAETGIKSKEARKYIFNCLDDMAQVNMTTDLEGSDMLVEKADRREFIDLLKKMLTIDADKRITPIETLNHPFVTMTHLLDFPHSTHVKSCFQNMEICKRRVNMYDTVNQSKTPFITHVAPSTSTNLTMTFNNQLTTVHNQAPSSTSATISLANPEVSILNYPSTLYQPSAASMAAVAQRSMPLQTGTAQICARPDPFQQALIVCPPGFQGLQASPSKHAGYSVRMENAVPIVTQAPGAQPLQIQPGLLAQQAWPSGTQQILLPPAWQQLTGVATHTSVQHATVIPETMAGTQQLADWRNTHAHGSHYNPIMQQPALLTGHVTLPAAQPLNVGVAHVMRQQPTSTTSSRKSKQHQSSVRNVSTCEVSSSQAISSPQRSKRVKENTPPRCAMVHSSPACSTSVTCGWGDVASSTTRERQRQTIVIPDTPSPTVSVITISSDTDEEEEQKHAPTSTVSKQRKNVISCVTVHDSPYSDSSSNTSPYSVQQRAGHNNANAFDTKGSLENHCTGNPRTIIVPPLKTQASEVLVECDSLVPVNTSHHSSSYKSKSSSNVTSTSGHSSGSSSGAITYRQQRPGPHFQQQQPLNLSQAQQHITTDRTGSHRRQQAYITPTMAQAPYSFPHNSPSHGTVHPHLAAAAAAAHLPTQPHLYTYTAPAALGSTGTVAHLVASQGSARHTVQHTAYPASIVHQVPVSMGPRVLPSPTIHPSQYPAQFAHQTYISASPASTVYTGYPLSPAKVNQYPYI
In short: (§3)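 Recombinant kinase panel screened at 1 µM in duplicate. Reactions started with [γ-33P]ATP (800 cpm/pmol) at 5, 20 or 50 µM, chosen to sit at or below each enzyme's ATP Km. Stopped with phosphoric acid and spotted onto P81 filters. Result given as residual kinase activity.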

[12] = target: Ephrin type-B receptor 1 (Homo sapiens) (UniProt P54762); test: Inhibition of recombinant EPH-B1 (unknown origin) assessed as residual activity using [gamma-33P]ATP as substrate at 1 uM; in short: as §3
[13] = target: High affinity nerve growth factor receptor (Homo sapiens) (UniProt P04629); test: Inhibition of recombinant TRKA (unknown origin) assessed as residual activity using [gamma-33P]ATP as substrate at 1 uM; in short: as §1
[14] = target: Serine/threonine-protein kinase tousled-like 1 (Homo sapiens) (UniProt Q9UKI8); test: Inhibition of recombinant TLK1 (unknown origin) assessed as residual activity using [gamma-33P]ATP as substrate at 1 uM; in short: as §1
[15] = target: Tyrosine-protein kinase SYK (Homo sapiens) (UniProt P43405); test: Inhibition of recombinant SYK (unknown origin) assessed as residual activity using [gamma-33P]ATP as substrate at 1 uM; in short: as §1
[16] = target: SRSF protein kinase 1 (Homo sapiens) (UniProt Q96SB4); test: Inhibition of recombinant SRPK1 (unknown origin) assessed as residual activity using [gamma-33P]ATP as substrate at 1 uM; in short: as §1
[17] = target: Serine/threonine-protein kinase Sgk1 (Homo sapiens) (UniProt O00141); test: Inhibition of recombinant SGK1 (unknown origin) assessed as residual activity using [gamma-33P]ATP as substrate at 1 uM; in short: as §1
[18] = target: Serine/threonine-protein kinase D1 (Homo sapiens) (UniProt Q15139); test: Inhibition of recombinant PKD1 (unknown origin) assessed as residual activity using [gamma-33P]ATP as substrate at 1 uM; in short: as §2
[19] = target: Protein kinase C gamma type (Homo sapiens) (UniProt P05129); test: Inhibition of recombinant PKCgamma (unknown origin) assessed as residual activity using [gamma-33P]ATP as substrate at 1 uM; in short: as §2
[20] = target: Serine/threonine-protein kinase pim-3 (Homo sapiens) (UniProt Q86V86); test: Inhibition of recombinant PIM3 (unknown origin) assessed as residual activity using [gamma-33P]ATP as substrate at 1 uM; in short: as §2
[21] = target: Ephrin type-A receptor 2 (Homo sapiens) (UniProt P29317); test: Inhibition of recombinant EPH-A2 (unknown origin) assessed as residual activity using [gamma-33P]ATP as substrate at 1 uM; in short: as §3
Chain of Ephrin type-A receptor 2 (Homo sapiens) (P29317 whole entry): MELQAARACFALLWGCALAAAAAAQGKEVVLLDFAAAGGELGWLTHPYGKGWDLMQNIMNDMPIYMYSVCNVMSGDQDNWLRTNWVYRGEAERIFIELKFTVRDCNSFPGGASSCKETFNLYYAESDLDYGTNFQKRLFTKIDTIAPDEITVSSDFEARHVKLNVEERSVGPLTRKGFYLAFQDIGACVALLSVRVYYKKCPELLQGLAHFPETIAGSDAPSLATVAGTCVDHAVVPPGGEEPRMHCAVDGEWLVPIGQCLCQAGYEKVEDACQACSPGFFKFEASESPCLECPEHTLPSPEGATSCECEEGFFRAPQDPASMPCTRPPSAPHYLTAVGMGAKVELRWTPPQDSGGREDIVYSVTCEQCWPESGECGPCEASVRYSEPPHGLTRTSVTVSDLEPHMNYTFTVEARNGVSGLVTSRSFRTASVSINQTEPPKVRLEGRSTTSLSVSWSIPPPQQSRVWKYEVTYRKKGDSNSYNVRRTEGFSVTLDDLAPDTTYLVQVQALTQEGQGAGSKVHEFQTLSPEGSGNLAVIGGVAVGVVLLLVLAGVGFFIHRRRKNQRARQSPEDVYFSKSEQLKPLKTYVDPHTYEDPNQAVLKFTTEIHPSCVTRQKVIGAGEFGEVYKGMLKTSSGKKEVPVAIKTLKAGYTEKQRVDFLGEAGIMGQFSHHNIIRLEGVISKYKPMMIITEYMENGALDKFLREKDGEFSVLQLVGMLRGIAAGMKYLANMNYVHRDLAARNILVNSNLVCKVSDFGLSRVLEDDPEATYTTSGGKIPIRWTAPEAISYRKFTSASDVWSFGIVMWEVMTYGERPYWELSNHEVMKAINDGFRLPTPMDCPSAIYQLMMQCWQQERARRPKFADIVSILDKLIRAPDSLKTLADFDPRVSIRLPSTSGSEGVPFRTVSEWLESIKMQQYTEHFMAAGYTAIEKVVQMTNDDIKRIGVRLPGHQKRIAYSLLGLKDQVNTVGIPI

[22] = target: Dual specificity tyrosine-phosphorylation-regulated kinase 3 (Homo sapiens) (UniProt O43781); test: Inhibition of recombinant DYRK3 (unknown origin) assessed as residual activity using [gamma-33P]ATP as substrate at 1 uM; in short: as §3
[23] = target: Dual specificity protein kinase CLK2 (Homo sapiens) (UniProt P49760); test: Inhibition of recombinant CLK2 (unknown origin) assessed as residual activity using [gamma-33P]ATP as substrate at 1 uM; in short: as §3
Chain of Dual specificity protein kinase CLK2 (Homo sapiens) (P49760 whole entry, looked up): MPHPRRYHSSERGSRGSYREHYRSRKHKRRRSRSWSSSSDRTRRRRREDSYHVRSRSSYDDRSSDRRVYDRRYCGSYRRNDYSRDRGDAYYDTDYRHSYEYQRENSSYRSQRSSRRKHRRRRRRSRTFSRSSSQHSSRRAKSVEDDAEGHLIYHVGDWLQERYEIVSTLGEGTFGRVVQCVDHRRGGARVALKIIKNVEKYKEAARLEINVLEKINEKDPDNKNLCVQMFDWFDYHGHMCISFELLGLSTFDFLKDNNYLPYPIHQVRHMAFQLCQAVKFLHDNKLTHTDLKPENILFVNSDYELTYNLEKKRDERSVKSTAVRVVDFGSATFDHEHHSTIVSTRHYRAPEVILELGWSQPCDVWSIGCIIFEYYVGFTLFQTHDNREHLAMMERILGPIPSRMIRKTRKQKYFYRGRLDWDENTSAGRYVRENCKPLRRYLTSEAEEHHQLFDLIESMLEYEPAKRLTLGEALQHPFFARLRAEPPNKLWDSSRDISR

[24] = target: Cyclin-dependent kinase 2/cyclin A (Homo sapiens) (UniProt P24941+P20248+P78396); test: Inhibition of recombinant CDK2/cyclin A (unknown origin) assessed as residual activity using [gamma-33P]ATP as substrate at 1 uM; assay type: protein-complex assay
In short: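 CDK2/cyclin A included in the radiometric panel at 1 µM in duplicate. Reactions started with [γ-33P]ATP (800 cpm/pmol) at 5, 20 or 50 µM, at or below the enzyme's ATP Km. Stopped with phosphoric acid, spotted onto P81 filters; result given as residual kinase activity.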

[25] = target: Serine/threonine-protein kinase BRSK2 (Homo sapiens) (UniProt Q8IWQ3); test: Inhibition of recombinant BRSK2 (unknown origin) assessed as residual activity using [gamma-33P]ATP as substrate at 1 uM; in short: as §3
[26] = target: Mitogen-activated protein kinase kinase kinase 5 (Homo sapiens) (UniProt Q99683); test: Inhibition of recombinant ASK1 (unknown origin) assessed as residual activity using [gamma-33P]ATP as substrate at 1 uM; in short: as §3

Chain of Mitogen-activated protein kinase 11 (Homo sapiens) (Q15759 whole entry): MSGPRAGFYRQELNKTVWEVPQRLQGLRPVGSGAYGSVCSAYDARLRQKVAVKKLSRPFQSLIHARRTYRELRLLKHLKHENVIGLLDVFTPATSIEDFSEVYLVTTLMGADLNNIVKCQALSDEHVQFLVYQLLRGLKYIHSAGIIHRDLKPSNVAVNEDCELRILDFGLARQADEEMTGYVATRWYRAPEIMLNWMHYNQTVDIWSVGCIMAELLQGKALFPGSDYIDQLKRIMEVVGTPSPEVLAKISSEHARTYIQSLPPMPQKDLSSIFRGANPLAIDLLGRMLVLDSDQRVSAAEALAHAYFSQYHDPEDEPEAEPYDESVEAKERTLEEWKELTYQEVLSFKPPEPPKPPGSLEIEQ

CC[C@@H](CO)Nc1nc(NC(=N)N)c2ncn(C(C)C)c2n1
Activity [1]: 66% | Activity [2]: 82% | Activity [3]: 16% | Activity [4]: 31% | Activity [5]: 39% | Activity [6]: 17% | Activity [7]: 39% | Activity [8]: 48% | Activity [9]: 12% | Activity [10]: 73% | Activity [11]: 6% | Activity [12]: 7% | Activity [13]: 28% | Activity [14]: 9% | Activity [15]: 50% | Activity [16]: 14% | Activity [17]: 51% | Activity [18]: 18% | Activity [19]: 61% | Activity [20]: 44% | Activity [21]: 17% | Activity [22]: 11% | Activity [23]: 4% | Activity [24]: 7% | Activity [25]: 67% | Activity [26]: 81%

CC[C@H](CO)Nc1nc(NC(=N)N)c2ncn(C(C)C)c2n1
Activity [1]: 64% | Activity [2]: 87% | Activity [3]: 16% | Activity [4]: 25% | Activity [5]: 53% | Activity [6]: 24% | Activity [7]: 31% | Activity [8]: 41% | Activity [9]: 13% | Activity [10]: 85% | Activity [11]: 8% | Activity [12]: 8% | Activity [13]: 24% | Activity [14]: 9% | Activity [15]: 58% | Activity [16]: 22% | Activity [17]: 60% | Activity [18]: 17% | Activity [19]: 73% | Activity [20]: 64% | Activity [21]: 22% | Activity [22]: 18% | Activity [23]: 4% | Activity [24]: 5% | Activity [25]: 77% | Activity [26]: 100%
